MrgX1 antagonist – human MrgX1 receptor antagonism, primary screen | MRGX1-HEK293 calcium flux, Fluo-4, BAM8-22 antagonism; active compounds read low | B-score at 10 µM | hit rate 1.3% among 310,000;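 active = calcium-response B-score plate-corrected more than 3 library SD below zero, starting fluorescence within 5 deviations, no agonist response on first addition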;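 note: peak minus trough fluorescence over baseline after final BAM8-22 challenge near maximal dose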
Target sequence (Q96LB2 whole entry, looked up): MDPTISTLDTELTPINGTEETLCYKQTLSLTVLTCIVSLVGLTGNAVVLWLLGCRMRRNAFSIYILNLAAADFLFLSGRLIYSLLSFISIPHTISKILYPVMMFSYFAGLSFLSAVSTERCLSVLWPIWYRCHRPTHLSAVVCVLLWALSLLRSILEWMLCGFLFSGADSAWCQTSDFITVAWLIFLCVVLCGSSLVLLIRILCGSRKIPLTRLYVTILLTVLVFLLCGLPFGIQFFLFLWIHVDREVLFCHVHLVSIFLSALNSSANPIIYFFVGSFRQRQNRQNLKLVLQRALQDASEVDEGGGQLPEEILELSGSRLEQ
MrgX1 ag – human MrgX1 receptor agonism, primary screen; MrgX1-HEK293 cells, Fluo-4 calcium fluorescence, agonist mode; active compounds read high; AID 588627; B-score at 10 µM; Q96LB2; hit rate 0.44% among 310,000;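 active = calcium response B-score plate-corrected fluorescence ratio at least 3 library SD, with starting fluorescence B-score inside 5 SD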
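System: HEK293 cells stably expressing human MrgX1 receptor; Dosing: test compound in the initial addition of three; Schedule: overnight plating, then 30 min 37 °C plus 30 min room-temperature dye loading; Detection: kinetic calcium dye fluorescence, Fluo-4 NW; Controls: per-plate positive and negative controls for Z′ factor.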
MrgX1 PAM – human MrgX1 positive allosteric modulation, primary screen. MrgX1-HEK293, Fluo-4 calcium flux, FDSS; active compounds read high. hit rate 0.63% among 310,000. B-score at 10 µM;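 active = plate-corrected calcium response at least 3 library SD above typical, normal starting fluorescence, not activating the receptor alone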;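 note: compound read alongside a low EC10 to EC30 dose of BAM8-22 agonist; peak minus trough fluorescence over baseline measured at the second addition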
RGS4 inh – human RGS4 inhibition; P49798; HEK293 M3R/RGS4 inducible, Fluo-4 calcium flux; active compounds read high; triggered by carbachol at its EC20; B-score at 10 µM; hit rate 0.45% among 310,000;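 active = B-score, a plate-corrected calcium signal, over three deviations above library mean, with baseline fluorescence within five deviations of library mean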;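 note: RGS4 expression induced by doxycycline in cells with stable M3 receptor; B-score is computed from the integrated fluorescence ratio over baseline after carbachol; higher B-score means a larger calcium signal and so more RGS4 inhibition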
Target sequence (P49798 whole entry, looked up): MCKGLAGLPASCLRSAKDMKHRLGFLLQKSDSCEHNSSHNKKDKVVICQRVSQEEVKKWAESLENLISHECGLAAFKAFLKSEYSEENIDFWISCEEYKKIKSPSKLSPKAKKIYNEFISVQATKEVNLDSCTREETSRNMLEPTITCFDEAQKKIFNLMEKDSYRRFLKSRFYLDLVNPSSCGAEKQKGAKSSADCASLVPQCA
RGS4 act – RGS4 potentiation or activation; HEK293 M3R/inducible RGS4, carbachol calcium flux Fluo4; active compounds read low; B-score at 10 µM; hit rate 0.92% among 310,000; AID 463111;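 active = B-score of the integrated calcium signal more than 4 SD below the library mean, with starting fluorescence not abnormally high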;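 note: negative B-score means reduced calcium response which marks RGS4 activation or potentiation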
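System: HEK293 FlpIn-TREx cells, stable M3R, doxycycline-inducible RGS4. Timing: overnight RGS4 induction, 30 min dye load 37 °C, 20 min compound RT. Also added: carbachol, ECmax concentration. Measured by: Fluo4 fluorescence kinetic imaging of calcium. Evaluation: integrated calcium ratio converted to B score.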
* hit, by the source's call; i = inactive; . = no result given. An excerpt weighted towards active compounds, which were near 3.5% of everything screened.

SMILES	MrgX1 antagonist	MrgX1 ag	MrgX1 PAM	RGS4 inh	RGS4 act
CCN(CC)c1ccc(C=C2C(=O)OC(C)(C(C)(C)C)OC2=O)cc1 (centres undefined)	i	56*	i	i	i
CSCC[C@H](NC(=O)c1ccc2ccccc2c1)C(=O)N1CCC2(CC1)NCCc1[nH]cnc12	i	i	i	i	-7.6*
C[N+]1(CC(=O)Nc2ccccc2Cl)CCN(C(=O)c2cccs2)CC1	i	i	i	i	i
COc1ccc(CC(=O)Nc2cccc(-c3nnc(-c4ccc(C)cc4)o3)c2)cc1OC	i	i	i	i	-10*
COc1ccc(NC(=O)/C=C/c2ccccc2)c([N+](=O)[O-])c1	-7.1*	i	i	i	i
Nc1c(C(=O)NCCc2ccc(Cl)cc2)sc2ccc(S(=O)(=O)N3CCCCC3)cc12	i	i	i	9*	i
COc1ccc(C)cc1NC(=O)NC1CCCc2ccccc21 (centres undefined)	i	i	i	i	i
O=C(NCCCN1CCOCC1)C(=O)N/N=C/c1c2ccccc2cc2ccccc12	i	i	i	i	-9.2*
O=C1c2ccccc2CC1(Cc1ccccc1)Cc1ccccc1	i	i	i	i	-7.1*
CN(C)c1ccc(N=C/C=C2\N(C)c3ccccc3C2(C)C)cc1	i	i	7.2*	i	i
CCCCc1ccc(/C=C2\C(=O)c3ccccc3C(O)=C2C(=O)OCC)cc1	-10*	i	i	i	i
Cc1cc2c3c([nH]c2cc1S(=O)(=O)N1CCC2(CC1)OCCO2)CC(C)(C)CC3=O	i	i	i	i	i
O=C(N/N=C/C=C/c1ccccc1)C(O)c1ccccc1 (centres undefined)	-5.9*	i	i	i	i
CCCCNC(=O)COC(=O)CNC(=O)c1cc(Cl)cc([N+](=O)[O-])c1	i	i	i	i	i
CC/C(=N/Nc1ccc(Cl)cc1)c1cnnc(SC)n1	i	i	i	i	i
CCOC(=O)c1c(NC(=O)COC(=O)CC(NC(C)=O)c2ccccc2)sc(C(=O)NC)c1C (centres undefined)	-4.8*	i	i	i	i
CC(=O)Nc1ccccc1-c1nc2ccc(C(=O)N3CCN(c4cccc(C)c4)C(C)C3)cc2[nH]c1=O (centres undefined)	i	i	i	i	i
CCOc1cc(/C=C(/C#N)C(=O)Nc2ccc(O)cc2)cc(Br)c1O	i	62*	i	i	i
Cc1ccc(N2C(=O)c3cccc4c(Oc5ccccc5[N+](=O)[O-])ccc(c34)C2=O)c(C)c1	i	i	i	i	i
CCOc1ccc(NC(=O)CN(C)C(=O)CC(NC(=O)c2ccccc2)c2ccccc2)cc1OCC (centres undefined)	i	36*	i	i	i
CCCC(C)NC(=O)c1cc(C(=O)OC)cc([N+](=O)[O-])c1 (centres undefined)	-5.2*	i	i	i	i
COc1ccc(N2C(=O)CSC2c2ccccc2)cc1 (centres undefined)	i	i	i	i	i
O=C1NCC(c2ccccc2)C1C(=O)N/N=C/c1ccc(Cl)s1 (centres undefined)	i	31*	i	i	i
C[C@H]1CN=C2N(CCNC(=O)CCC3CCCCC3)[C@H](Cc3ccc(O)cc3)CN21	i	i	i	i	i
COc1ccc(CN=Cc2[nH]c3ccc(Br)c(Cl)c3c2O)cc1	i	37*	i	i	i
SMILES	MrgX1 antagonist	MrgX1 ag	MrgX1 PAM	RGS4 inh	RGS4 act
O=C(Cc1ccc(Cl)c(Cl)c1)Nc1ccc2[nH]c(=O)[nH]c2c1	i	i	i	i	i
Nc1nnc(SCc2c(F)cccc2Cl)s1	i	i	i	i	i
O=C(O)c1ccc(N2C(=O)/C(=C/c3ccc(-c4ccc([N+](=O)[O-])cc4)o3)C=C2c2ccccc2)cc1	i	i	i	i	-7*
Cc1cc(C)c2nc(N3CCC(C(=O)NCCCN4CC(C)CC(C)C4)CC3)sc2c1 (centres undefined)	i	i	i	i	-10*
Cc1cc(C)n(-c2ccc(S(=O)(=O)N3CCOCC3)cc2[N+](=O)[O-])n1	i	i	i	i	i
COc1ccc([N+](=O)[O-])cc1NC(=O)CSc1nc(C)c(C)c(C)n1	-4.5*	i	i	i	i
CCN(CC)CCN1C(=O)c2oc3ccccc3c(=O)c2C1c1ccccc1 (centres undefined)	-6*	i	i	i	i
O=C(NCC1CCN(Cc2ccc(Cl)cc2)CC1)C1CCCN(c2ncnc3c2nc2n3CCCCC2)C1 (centres undefined)	i	i	i	i	-7.2*
N#Cc1ccccc1Cn1cc(C#N)c2ccccc21	i	i	i	i	i
CCCCN(C)CCCNC(=O)c1cn(C)c2ccc(S(=O)(=O)N(C)C3CCCCC3)cc2c1=O	i	i	i	i	i
CC1=NOC(=O)/C1=C/c1ccc(-c2ccc(Cl)cc2)o1	i	46*	i	.	.
O=C(Nc1ccc(Cl)c(Cl)c1)OCCNC(=O)c1cccc(Cl)c1	-5.3*	i	i	i	i
COc1ccc(/C=N/NC(=O)NC23CC4CC(CC(C4)C2)C3)c(OC)c1	i	i	6.9*	i	i
O=S(=O)(NCC1(N2CCOCC2)CCCCC1)c1ccccc1Cl	i	i	i	i	i
C/C(N)=C(/C#N)C(=O)COC(=O)CC12CC3CC(CC(C3)C1)C2	i	i	i	i	i
Cc1cccc(CSC(Nc2ccc(F)cc2)=C(C#N)C#N)c1	-6.6*	i	i	i	i
COc1cc(C(=O)OCC(=O)N2CC(C)OC(C)C2)cc(OC)c1OC (centres undefined)	i	i	i	i	i
O=C(COC(=O)c1c2ccccc2cc2ccccc12)Nc1ncc(C(F)(F)F)cc1Cl	i	i	i	i	-7*
COc1ccc(S(=O)(=O)N2CCCCCC2)cc1C(=O)N(C)Cc1ccc(Cl)cc1Cl	i	i	14*	i	i
O=C(CC1C(=O)NCCN1Cc1cccc(C(F)(F)F)c1)NC1CCOCC1 (centres undefined)	i	i	i	i	i
Cn1c(N)c(C(=O)CN2CCc3ccccc3C2)c(=O)n(C)c1=O	i	i	i	i	i
CCOC(=O)c1c(C)[nH]c(C)c1C(=O)COC(=O)c1ccc(OC)c(OC)c1	i	i	i	i	i
COc1ccc(CCN2C(=NC(=O)CC(C)C)SC3CS(=O)(=O)CC32)cc1 (centres undefined)	i	i	i	i	i
N#C/C(=C/c1ccc(N2CCCCCC2)o1)c1ccc(Cl)cc1	i	i	6.5*	i	i
CN1CCN(C(=S)c2cn(Cc3ccc(Br)cc3)c3ccccc23)CC1	i	i	i	i	i

Screening data (PubChem BioAssay)
